Test results from ChEMBL document CHEMBL4020761, “Exploration of pyrrole derivatives to find an effective potassium-competitive acid blocker with moderately long-lasting suppression of gastric acid secretion” (Bioorg Med Chem, 2017).
The source made the active and inactive calls. No cut-off for these calls is given here.

Key:
[1] = Inhibition of H+/K+-ATPase in porcine stomach gastric mucosal microsomes assessed as reduction in inorganic phosphate production using ATP as substrate preincubated for 30 mins followed by ATP addition in presence of KCl at pH 6.5 by malachite green reagent based colorimetric assay; parameters: species or system Sus scrofa
[2] = test system: Rattus norvegicus; test: Inhibition of histamine-induced acid secretion in Jcl:Sprague-Dawley rat gastric at 1 mg/kg, iv pretreated for 3 mins after pylorus ligation followed by histamine.2HCl treatment measured after 3 hrs by titration method relative to control; type: functional
Outline: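 Anesthetized rats dosed iv at 1 mg/kg. Total acid output over 3 h after histamine injection compared with vehicle-treated rats.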

[3] = Lipophilicity, log D of the compound at pH 7.4 by HPLC analysis; type: physicochemical; settings: buffer
Outline: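 At pH 7.4, log D derived from HPLC retention time relative to standard compounds.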

[4] = Cytotoxicity against human HepG2 cells assessed as cellular ATP level at 100 uM after 1 day by ATPLite assay relative to control; type: cell-based; settings: read-out: Activity
[5] = molecular target: CYP3A4 (Homo sapiens, UniProt P08684); test: Inhibition of CYP3A4 (unknown origin) expressed in insect cells at 10 uM using testosterone as substrate after 15 mins by HPLC analysis relative to control; type: ADME; settings: recombinant CYP3A4 expressed in insect cells, probe testosterone
Outline: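 Testosterone substrate at 100 μmol/L with 10 nmol/L insect-cell-expressed CYP3A4 and 10 μmol/L test compound, incubated 15 min at 37 °C. 6β-hydroxytestosterone quantified by HPLC with UV detection.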

[6] = molecular target: hERG (KCNH2) (Homo sapiens, UniProt Q12809); test: Inhibition of human ERG expressed in HEK cells at 10 uM at -75 mV holding potential by Whole-cell voltage clamp assay relative to control; type: cell-based; settings: HEK cells expressing human ERG
[7] = Plasma concentration in Sprague-Dawley rat at 0.2 mg/kg, iv administered as cassette dose after 10 mins by LC-MS/MS analysis; type: ADME, organism-based
Outline: (§1)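 Fasted male Sprague-Dawley rats given compounds iv by cassette dosing at 0.2 mg/kg (as free base). Plasma and stomach sampled at 10 min, 1, 4 and 24 h. Plasma and 20% stomach homogenate in saline deproteinized with acetonitrile containing internal standard, then LC/MS/MS. AUC calculated for plasma and stomach. Values are averages of three rats.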

[8] = Drug uptake in Sprague-Dawley rat stomach at 0.2 mg/kg, iv administered as cassette dose after 10 mins by LC-MS/MS analysis; type: ADME, organism-based; settings: read-out: Drug uptake; outline: as §1
[9] = Plasma concentration in Sprague-Dawley rat at 0.2 mg/kg, iv administered as cassette dose after 1 hr by LC-MS/MS analysis; type: ADME, organism-based; outline: as §1
[10] = Drug uptake in Sprague-Dawley rat stomach at 0.2 mg/kg, iv administered as cassette dose after 1 hr by LC-MS/MS analysis; type: ADME, organism-based; settings: read-out: Drug uptake; outline: as §1
[11] = Drug uptake in Sprague-Dawley rat stomach at 0.2 mg/kg, iv administered as cassette dose after 4 hrs by LC-MS/MS analysis; type: ADME, organism-based; settings: read-out: Drug uptake; outline: as §1
[12] = AUC in Sprague-Dawley rat plasma at 0.2 mg/kg, iv administered as cassette dose by LC-MS/MS analysis; type: ADME, organism-based; outline: as §1
[13] = test system: Stomach; test: AUC in Sprague-Dawley rat stomach at 0.2 mg/kg, iv administered as cassette dose by LC-MS/MS analysis; type: ADME, organism-based; settings: in vivo; outline: as §1
[14] = Drug uptake in Sprague-Dawley rat stomach at 0.2 mg/kg, iv administered as cassette dose after 24 hrs by LC-MS/MS analysis; type: ADME, organism-based; settings: read-out: Drug uptake; outline: as §1
[15] = test system: Rattus norvegicus; test: Inhibition of histamine-induced acid secretion in Jcl:Sprague-Dawley rat assessed as pH of gastric perfusate at 1 mg/kg, iv pretreated for 3 mins after pylorus ligation followed by histamine.2HCl treatment measured after 3 hrs by glass electrode method (reference value: 2); type: functional
[16] = test system: Rattus norvegicus; test: Inhibition of histamine-induced acid secretion in Jcl:Sprague-Dawley rat assessed as increase in pH of gastric perfusate at 1 mg/kg, iv pretreated for 3 mins after pylorus ligation followed by histamine.2HCl treatment measured after 180 to 300 mins by glass electrode method; type: functional, organism-based
[17] = test system: Rattus norvegicus; test: Inhibition of histamine-induced acid secretion in Jcl:Sprague-Dawley rat assessed as increase in pH of gastric perfusate at 1 mg/kg, iv pretreated for 3 mins after pylorus ligation followed by histamine.2HCl treatment measured after 3 hrs by glass electrode method; type: functional, organism-based

Sequence of CYP3A4 (P08684 whole entry): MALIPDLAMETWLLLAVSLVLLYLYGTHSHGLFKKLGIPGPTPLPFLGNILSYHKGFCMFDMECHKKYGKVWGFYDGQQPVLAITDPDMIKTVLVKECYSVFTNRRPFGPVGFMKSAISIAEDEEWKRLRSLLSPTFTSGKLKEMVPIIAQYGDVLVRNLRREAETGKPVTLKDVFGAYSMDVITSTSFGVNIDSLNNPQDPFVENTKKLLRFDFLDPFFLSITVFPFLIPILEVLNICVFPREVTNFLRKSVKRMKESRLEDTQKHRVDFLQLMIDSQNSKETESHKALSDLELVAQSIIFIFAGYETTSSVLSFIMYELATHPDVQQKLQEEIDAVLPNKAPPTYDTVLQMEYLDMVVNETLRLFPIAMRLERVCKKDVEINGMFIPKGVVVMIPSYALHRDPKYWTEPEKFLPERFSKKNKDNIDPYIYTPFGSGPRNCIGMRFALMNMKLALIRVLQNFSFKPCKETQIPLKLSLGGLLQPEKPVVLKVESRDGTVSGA
Sequence of hERG (KCNH2) (Q12809 whole entry): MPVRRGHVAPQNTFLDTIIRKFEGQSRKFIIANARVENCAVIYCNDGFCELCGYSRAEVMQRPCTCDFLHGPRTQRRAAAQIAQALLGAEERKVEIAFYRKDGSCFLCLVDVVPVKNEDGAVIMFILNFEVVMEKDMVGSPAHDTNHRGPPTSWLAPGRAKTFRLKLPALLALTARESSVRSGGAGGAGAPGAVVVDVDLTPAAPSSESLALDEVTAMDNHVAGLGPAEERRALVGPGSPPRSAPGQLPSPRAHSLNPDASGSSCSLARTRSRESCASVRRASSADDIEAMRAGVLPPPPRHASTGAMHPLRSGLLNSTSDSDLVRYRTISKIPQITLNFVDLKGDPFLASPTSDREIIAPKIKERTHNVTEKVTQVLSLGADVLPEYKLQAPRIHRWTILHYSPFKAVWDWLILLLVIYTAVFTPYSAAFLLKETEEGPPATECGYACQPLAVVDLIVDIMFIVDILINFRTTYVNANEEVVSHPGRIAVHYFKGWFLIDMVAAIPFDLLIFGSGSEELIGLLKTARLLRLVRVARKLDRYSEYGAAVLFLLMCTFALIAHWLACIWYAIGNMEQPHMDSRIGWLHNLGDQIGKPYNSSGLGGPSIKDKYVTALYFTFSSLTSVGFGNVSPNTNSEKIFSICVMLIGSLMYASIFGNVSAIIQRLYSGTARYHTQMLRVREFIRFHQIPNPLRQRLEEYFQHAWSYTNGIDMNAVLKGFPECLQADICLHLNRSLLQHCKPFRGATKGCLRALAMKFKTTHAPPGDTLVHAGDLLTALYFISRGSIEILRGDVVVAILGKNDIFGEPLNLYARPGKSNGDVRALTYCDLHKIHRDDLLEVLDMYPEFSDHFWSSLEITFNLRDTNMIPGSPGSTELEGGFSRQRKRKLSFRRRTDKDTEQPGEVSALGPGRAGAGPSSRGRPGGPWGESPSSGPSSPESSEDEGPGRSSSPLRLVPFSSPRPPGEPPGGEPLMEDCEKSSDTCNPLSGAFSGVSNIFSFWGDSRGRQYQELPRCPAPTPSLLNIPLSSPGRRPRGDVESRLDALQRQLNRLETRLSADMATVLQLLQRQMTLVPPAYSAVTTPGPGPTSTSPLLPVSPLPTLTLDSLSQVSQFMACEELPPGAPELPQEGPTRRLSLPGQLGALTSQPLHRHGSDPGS

Compound | IC50 [1] | logD [3] | inhibition at 0.25 h, 10 µM [5] | concentration at 10 min [7] | concentration at 10 min [8] | concentration at 1 h [9] | concentration at 1 h [10] | concentration at 4 h [11] | AUC [12] | AUC [13] | concentration at 24 h [14] | inhibition in vivo at 1 mg/kg [2] | viability at 24 h, 100 µM [4] | inhibition at 10 µM [6] | pH [15] | inhibition [16] | inhibition [17]
CNCc1cn(S(=O)(=O)c2ncccc2C)c(-c2cccnc2F)c1F | 0.51 µM | 0.32 | 29% | – | – | – | – | – | – | – | – | 54% | 79.1% | – | – | – | –
CNCc1cn(S(=O)(=O)c2cncc(Cl)c2)c(-c2cccnc2F)c1F | 0.16 µM | 1.44 | 45.9% | – | – | – | – | – | – | – | – | – | 66.9% | – | – | – | –
CNCc1cn(S(=O)(=O)c2ccc(OC)cn2)c(-c2cccnc2F)c1F | 0.28 µM | 0.64 | 7.7% | 54.2 ng/mL | 624 ng/g | 13.1 ng/mL | 806 ng/g | 426 ng/g | 52 ng·h/mL | 6761 ng·h/g | – | 95% | 80% | 17.6% | – | – | –
CNCc1cn(S(=O)(=O)c2cncc(F)c2)c(-c2cccnc2F)c1F | 0.2 µM | 0.83 | 27% | 43 ng/mL | 330 ng/g | 8.3 ng/mL | 606 ng/g | 425 ng/g | 38 ng·h/mL | 6599 ng·h/g | 38.3 ng/g | 99% | 88.9% | 22.7% | >5 | inactive | –
CNCc1cn(S(=O)(=O)c2cc(OC)ccn2)c(-c2cccnc2F)c1F | 0.14 µM | 0.51 | 19% | 37.2 ng/mL | 617 ng/g | 10.1 ng/mL | 773 ng/g | 268 ng/g | 38 ng·h/mL | 4964 ng·h/g | 8.8 ng/g | 95% | 84.5% | 38.7% | – | – | –
CNCc1cn(S(=O)(=O)c2cccc(OC)n2)c(-c2cccnc2F)c1F | 0.15 µM | 1.03 | 55.8% | 43.5 ng/mL | 773 ng/g | 14.9 ng/mL | 1260 ng/g | 971 ng/g | 50 ng·h/mL | 14434 ng·h/g | 47.9 ng/g | 98% | 69.8% | 82.3% | – | – | Active
CNCc1cc(-c2cccnc2F)n(S(=O)(=O)c2cccnc2)c1 | 0.21 µM | – | 4.2% | 37.1 ng/mL | 420 ng/g | 8.4 ng/mL | 532 ng/g | 541 ng/g | 35 ng·h/mL | 7646 ng·h/g | 19.6 ng/g | 96% | – | – | – | – | –
CNCc1cn(S(=O)(=O)c2cccc(F)n2)c(-c2cccnc2F)c1F | 0.24 µM | 0.7 | 46% | – | – | – | – | – | – | – | – | – | 74% | – | – | – | –
CNCc1cn(S(=O)(=O)c2cccc(C)n2)c(-c2cccnc2F)c1F | 0.21 µM | 0.71 | 22.9% | 41.7 ng/mL | 1080 ng/g | 10.3 ng/mL | 999 ng/g | 527 ng/g | 41 ng·h/mL | 8550 ng·h/g | 3.3 ng/g | 91% | 83.8% | 13.9% | – | – | –
CNCc1cn(S(=O)(=O)c2cccnc2Cl)c(-c2cccnc2F)c1F | 0.39 µM | 0.75 | 53.1% | 28 ng/mL | 539 ng/g | 10.1 ng/mL | 722 ng/g | 427 ng/g | 33 ng·h/mL | 6568 ng·h/g | – | – | 86.9% | – | – | – | –

More lines, in order of falling IC50 [1], values ahead:

IC50 [1] | logD [3] | inhibition at 0.25 h, 10 µM [5] | concentration at 10 min [7] | concentration at 10 min [8] | concentration at 1 h [9] | concentration at 1 h [10] | concentration at 4 h [11] | AUC [12] | AUC [13] | concentration at 24 h [14] | Compound | inhibition in vivo at 1 mg/kg [2] | viability at 24 h, 100 µM [4] | inhibition at 10 µM [6] | pH [15] | inhibition [16] | inhibition [17]
0.14 µM | 0.61 | 49.7% | – | – | – | – | – | – | – | – | CNCc1cn(S(=O)(=O)c2cncc(C)c2)c(-c2cccnc2F)c1F | 87% | 86.9% | – | – | – | –
0.12 µM | 0.43 | 40% | 50.1 ng/mL | 360 ng/g | 8.4 ng/mL | 618 ng/g | 251 ng/g | 41 ng·h/mL | 4248 ng·h/g | – | CNCc1cn(S(=O)(=O)c2cnccc2C)c(-c2cccnc2F)c1F | 98% | 90.9% | 28.2% | – | – | –
0.12 µM | – | -9.7% | – | – | – | – | – | – | – | – | CNCc1cc(-c2cccnc2F)n(S(=O)(=O)c2ccccn2)c1 | 81% | – | – | – | – | –
0.1 µM | 0.42 | 21.7% | 25 ng/mL | 369 ng/g | 5 ng/mL | 526 ng/g | 347 ng/g | 22 ng·h/mL | 5179 ng·h/g | – | CNCc1cn(S(=O)(=O)c2ccc(F)cn2)c(-c2cccnc2F)c1F | 87% | 86.5% | – | – | – | –
0.079 µM | 0.2 | 5.6% | 26.5 ng/mL | 592 ng/g | 6.5 ng/mL | 706 ng/g | 254 ng/g | 26 ng·h/mL | 4566 ng·h/g | – | CNCc1cn(S(=O)(=O)c2ccco2)c(-c2cccnc2F)c1F | 75% | 90.8% | 28.7% | – | – | –
0.072 µM | 0.54 | 20.5% | 36.6 ng/mL | 412 ng/g | 12.2 ng/mL | 955 ng/g | 827 ng/g | 42 ng·h/mL | 11717 ng·h/g | 17.4 ng/g | CNCc1cn(S(=O)(=O)c2cccs2)c(-c2cccnc2F)c1F | 98% | 77.5% | 56.1% | – | – | –
0.06 µM | 0.45 | 12.8% | 37.4 ng/mL | 635 ng/g | 11.5 ng/mL | 688 ng/g | 194 ng/g | 41 ng·h/mL | 3865 ng·h/g | – | CNCc1cn(S(=O)(=O)c2ccoc2)c(-c2cccnc2F)c1F | 95% | 100% | 44.5% | – | – | –
0.049 µM | – | 14.4% | 51.5 ng/mL | 602 ng/g | 15 ng/mL | 752 ng/g | 629 ng/g | 54 ng·h/mL | 10277 ng·h/g | 130 ng/g | CNCc1cn(S(=O)(=O)c2cccnc2)c(-c2cccnc2F)c1F | 98% | – | – | – | – | –
0.032 µM | – | – | 20.8 ng/mL | 522 ng/g | 8.8 ng/mL | 592 ng/g | 210 ng/g | 27 ng·h/mL | 3815 ng·h/g | – | CNCc1cc(-c2cccnc2F)n(S(=O)(=O)c2cccs2)c1 | 96% | – | – | – | – | –
0.032 µM | – | 1.4% | 23.5 ng/mL | 407 ng/g | 8.9 ng/mL | 614 ng/g | 640 ng/g | 29 ng·h/mL | 9152 ng·h/g | 41.7 ng/g | CNCc1cc(-c2cccnc2F)n(S(=O)(=O)c2ccsc2)c1 | 98% | – | – | – | – | –
